Results: ChEMBL document CHEMBL4270613, “Design, synthesis, biological evaluation and structure-activity relationship of sophoridine derivatives bearing pyrrole or indole scaffold as potential antitumor agents” (Eur J Med Chem, 2018)
The source made the active and inactive calls. The rule behind the calls is not given here.

Experiments:
HepG2 [1] = test: Antitumor activity against human HepG2 cells xenografted in nude mouse assessed as tumor growth inhibition at 40 mg/kg for 25 days; format: functional, organism-based
Procedure, shortened: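 HepG2 xenografts were grown in nude mice and dosed at 40 mg/kg alongside a vehicle group. Tumour volume and body weight were recorded every 2 days. At the end, tumours were excised and weighed. Groups were compared with the vehicle group.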

HepG2 [2] = test: Induction of apoptosis in human HepG2 cells assessed as necrotic cells at 0.75 uM after 24 hrs by Annexin V-FITC/propidium iodide staining based flow cytometry (reference value: 1.18%); format: functional
Procedure, shortened: (§1)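 HepG2 treated at 0, 0.75, 1.5 and 3 µM for 24 h, then Annexin V-FITC/PI dual staining and quantification by flow cytometry.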

HepG2 [3] = test: Downregulation of Bcl2 protein expression in human HepG2 cells after 24 hrs by Western blot analysis; format: functional, cell-based
Procedure, shortened: (§2)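 HepG2 treated at 0, 0.75, 1.5 and 3 µM for 24 h, then western blot for Bax, Bcl-2 and cleaved caspase-3.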

HepG2 [4] = test: Induction of apoptosis in human HepG2 cells assessed as late apoptotic cells at 3 uM after 24 hrs by Annexin V-FITC/propidium iodide staining based flow cytometry (reference value: 1.6%); format: functional; procedure, shortened: as §1
[5] = target: T1, DNA topoisomerase 1 (Homo sapiens) (UniProt P11387); test: Inhibition of recombinant human topoisomerase-1 using supercoiled pBR322 DNA as substrate after 45 mins by ethidium bromide staining based gel electrophoresis method
T1 sequence (whole entry): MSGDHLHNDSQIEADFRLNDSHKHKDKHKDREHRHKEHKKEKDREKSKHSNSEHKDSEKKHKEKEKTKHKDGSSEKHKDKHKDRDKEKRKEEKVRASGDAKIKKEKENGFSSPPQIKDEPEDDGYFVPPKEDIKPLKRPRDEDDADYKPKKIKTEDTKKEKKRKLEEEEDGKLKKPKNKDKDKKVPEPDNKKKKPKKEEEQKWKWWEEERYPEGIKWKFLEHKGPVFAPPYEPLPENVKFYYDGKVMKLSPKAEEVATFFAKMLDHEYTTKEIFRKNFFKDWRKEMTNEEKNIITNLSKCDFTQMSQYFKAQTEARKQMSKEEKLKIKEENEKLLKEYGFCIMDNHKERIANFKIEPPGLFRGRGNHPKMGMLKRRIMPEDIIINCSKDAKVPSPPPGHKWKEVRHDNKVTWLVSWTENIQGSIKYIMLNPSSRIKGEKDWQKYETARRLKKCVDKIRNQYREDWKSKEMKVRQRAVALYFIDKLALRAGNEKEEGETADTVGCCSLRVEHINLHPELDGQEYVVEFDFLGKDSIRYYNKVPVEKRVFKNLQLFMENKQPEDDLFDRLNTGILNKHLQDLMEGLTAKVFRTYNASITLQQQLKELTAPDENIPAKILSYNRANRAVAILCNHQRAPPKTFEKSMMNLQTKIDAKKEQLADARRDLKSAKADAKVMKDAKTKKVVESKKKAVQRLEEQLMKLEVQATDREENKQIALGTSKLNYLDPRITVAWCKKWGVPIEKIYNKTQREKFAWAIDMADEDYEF
Procedure, shortened: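 Plasmid relaxation assay: pBR322 DNA with Topo I plus DMSO vehicle, test compound at 1000, 500, 250 or 100 µM, or CPT at 100 µM as control; DNA alone as reference lane; products resolved on gel.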

HepG2 [6] = test: Induction of apoptosis in human HepG2 cells assessed as necrotic cells at 1.5 uM after 24 hrs by Annexin V-FITC/propidium iodide staining based flow cytometry (reference value: 1.18%); format: functional; procedure, shortened: as §1
HepG2 [7] = test: Upregulation of cleaved caspase-3 protein expression in human HepG2 cells at 0.75 to 3 uM after 24 hrs by Western blot analysis; format: functional, cell-based; procedure, shortened: as §2
HepG2 [8] = test: Upregulation of Bax protein expression in human HepG2 cells after 24 hrs by Western blot analysis; format: functional, cell-based; procedure, shortened: as §2
HepG2 [9] = test: Antiproliferative activity against human HepG2 cells after 72 hrs by MTT assay; format: functional, cell-based; conditions: HepG2, 72 h
HeLa = test: Antiproliferative activity against human HeLa cells after 72 hrs by MTT assay; format: functional, cell-based
SMMC-7721 = test: Antiproliferative activity against human SMMC7721 cells after 72 hrs by MTT assay; format: functional, cell-based; conditions: SMMC-7721, 72 h
HepG2 [10] = test: Induction of apoptosis in human HepG2 cells assessed as early apoptotic cells at 3 uM after 24 hrs by Annexin V-FITC/propidium iodide staining based flow cytometry (reference value: 1%); format: functional; procedure, shortened: as §1
CNE = test: Antiproliferative activity against human CNE1 cells after 72 hrs by MTT assay; format: functional, cell-based
HepG2 [11] = test: Induction of apoptosis in human HepG2 cells assessed as live cells at 0.75 uM after 24 hrs by Annexin V-FITC/propidium iodide staining based flow cytometry (reference value: 96.2%); format: functional; procedure, shortened: as §1
MCF7 = test: Antiproliferative activity against human MCF7 cells after 72 hrs by MTT assay; format: functional, cell-based; conditions: MCF7, 72 h
HepG2 [12] = test: Antiproliferative activity against human HepG2 cells after 48 hrs by MTT assay; format: functional, cell-based; conditions: HepG2, 48 h
Procedure, shortened: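 HepG2 exposed to compounds for 48 h; MTT readout; camptothecin positive control; IC50 calculated; mean ± SD of three independent experiments, each in triplicate.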

HepG2 [13] = test: Induction of apoptosis in human HepG2 cells assessed as live cells at 1.5 uM after 24 hrs by Annexin V-FITC/propidium iodide staining based flow cytometry (reference value: 96.2%); format: functional; procedure, shortened: as §1
HepG2 [14] = test: Induction of apoptosis in human HepG2 cells assessed as necrotic cells at 3 uM after 24 hrs by Annexin V-FITC/propidium iodide staining based flow cytometry (reference value: 1.18%); format: functional; procedure, shortened: as §1
HepG2 [15] = test: Induction of apoptosis in human HepG2 cells assessed as late apoptotic cells at 0.75 uM after 24 hrs by Annexin V-FITC/propidium iodide staining based flow cytometry (reference value: 1.6%); format: functional; procedure, shortened: as §1
HepG2 [16] = test: Induction of apoptosis in human HepG2 cells assessed as late apoptotic cells at 1.5 uM after 24 hrs by Annexin V-FITC/propidium iodide staining based flow cytometry (reference value: 1.6%); format: functional; procedure, shortened: as §1
HepG2 [17] = test: Induction of apoptosis in human HepG2 cells assessed as early apoptotic cells at 1.5 uM after 24 hrs by Annexin V-FITC/propidium iodide staining based flow cytometry (reference value: 1%); format: functional; procedure, shortened: as §1
HepG2 [18] = test: Induction of apoptosis in human HepG2 cells after 24 hrs by Annexin V-FITC/propidium iodide staining based flow cytometry; format: functional, cell-based; procedure, shortened: as §1
CNE-2 = test: Antiproliferative activity against human CNE2 cells after 72 hrs by MTT assay; format: functional, cell-based; conditions: CNE-2, 72 h
HepG2 [19] = test: Induction of apoptosis in human HepG2 cells assessed as live cells at 3 uM after 24 hrs by Annexin V-FITC/propidium iodide staining based flow cytometry (reference value: 96.2%); format: functional; procedure, shortened: as §1
Mus musculus = test: Toxicity in nude mouse xenografted with human HepG2 cells assessed as change in body weight at 40 mg/kg for 25 days; format: organism-based; conditions: in vivo, 600 h
Procedure, shortened: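 Nude mice bearing HepG2 xenografts dosed at 40 mg/kg against vehicle; body weight and tumor volume measured every 2 days; tumors weighed at end.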

HepG2 [20] = test: Induction of apoptosis in human HepG2 cells assessed as early apoptotic cells at 0.75 uM after 24 hrs by Annexin V-FITC/propidium iodide staining based flow cytometry (reference value: 1%); format: functional; procedure, shortened: as §1

With COc1ccc2c(c1)c(/C=C1\CC[C@@H]3[C@H]4CCCN5CCC[C@H](CN3C1=O)[C@@H]45)cn2Cc1ccc(OCc2ccccc2)cc1 the TGI (HepG2 [1]) was “Active”, the Activity (HepG2 [2]) was 2.58% and the Activity (HepG2 [3]) was “Dose-dependent effect”. The Activity (HepG2 [4]) was 7.69%, the inhibition [5] was “Dose-dependent effect” and the Activity (HepG2 [6]) was 0.94%. The Activity (HepG2 [7]) was “Active”, the Activity (HepG2 [8]) was “Dose-dependent effect” and the IC50 (HepG2 [9]) was 0.93 µM. The IC50 (HeLa) was 1.44 µM, the IC50 (SMMC-7721) was 1.32 µM and the Activity (HepG2 [10]) was 33.8%. The IC50 (CNE) was 1.89 µM, the Activity (HepG2 [11]) was 87.6% and the IC50 (MCF7) was 0.94 µM. The IC50 (HepG2 [12]) was 1.96 µM, the Activity (HepG2 [13]) was 78% and the Activity (HepG2 [14]) was 1.52%. The Activity (HepG2 [15]) was 3.09%, the Activity (HepG2 [16]) was 11.5% and the Activity (HepG2 [17]) was 9.49%. For the same compound, the Activity (HepG2 [18]) was “Dose-dependent effect”, the IC50 (CNE-2) was 1.24 µM and the Activity (HepG2 [19]) was 57%. For the same compound, the Activity (Mus musculus) was “Non-Toxic” and the Activity (HepG2 [20]) was 6.71%.
For CC[C@@]1(O)C(=O)OCc2c1cc1n(c2=O)Cc2cc3ccccc3nc2-1 [CAMPTOTHECIN], the IC50 (HepG2 [9]) was 1.36 µM, the IC50 (HeLa) was 0.66 µM and the IC50 (SMMC-7721) was 1.08 µM. It also gave an IC50 (CNE) of 0.34 µM, an IC50 (MCF7) of 0.42 µM and an IC50 (HepG2 [12]) of 6.08 µM. It also gave an IC50 (CNE-2) of 0.98 µM.
For O=C1CCC[C@@H]2[C@H]3CCCN4CCC[C@H](CN12)[C@@H]34, the TGI (HepG2 [1]) was “inactive”.
